Source: PMC5884014 (Neoplasia (New York, N.Y.), 2017)
Marks after values point to notes of the source that are not given here.

Assays:
LS174T = experiment: Cytotoxicity assay; type: cell-based, human; conditions: Homo sapiens, LS174T, 72 h
Caco-2 = experiment: Cytotoxicity assay; type: cell-based; conditions: Homo sapiens, Caco-2, 72 h
HT-29 = experiment: Cytotoxicity assay; type: cell-based, human; conditions: Homo sapiens, HT-29, 72 h
LoVo = experiment: Cytotoxicity assay; type: cell-based, human; conditions: Homo sapiens, LoVo, 72 h
[1] = Toxicology examination: serum biochemistry; type: in vivo; conditions: ICR mice, 5-FU 50 mg/kg i.p., SL-1 30, oxaliplatin 7.5, cisplatin 7.5 mg/kg i.v.
SW620 = experiment: Cytotoxicity assay; type: cell-based, human; conditions: Homo sapiens, SW-620, 72 h
H3347 = experiment: Cytotoxicity assay; type: cell-based, human; conditions: Homo sapiens, H3347, 72 h
DLD-1 = experiment: Cytotoxicity assay; type: cell-based, human; conditions: Homo sapiens, DLD-1, 72 h
RKO cells [2] = experiment: Annexin V staining assay; type: cell-based, human
RKO = experiment: Cytotoxicity assay; type: cell-based, human; conditions: Homo sapiens, RKO, 72 h
HCT116 = experiment: Cytotoxicity assay; type: cell-based, human; conditions: Homo sapiens, HCT-116, 72 h
RKO cells [3] = experiment: Comet and modified comet assays; type: cell-based, human; conditions: 24 h, SL-1 0.75 μM, 5-FU […], alone or combined
Method in brief: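 RKO cells were exposed to the test compound and/or 5-FU for 24 h and then processed by comet assay. The read-out was tail moment, reported as means ± SD (n = 3) and compared by Student's t test. Synergy on tail moment was expressed as a combination index (CI).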

[4] = Toxicology examination: complete blood counts; type: in vivo; conditions: ICR mice, 5-FU 50 mg/kg i.p., SL-1 30, oxaliplatin 7.5, cisplatin 7.5 mg/kg i.v.
FHC = experiment: Cytotoxicity assay; type: cell-based, human; conditions: Homo sapiens, FHC, 72 h
Colo205 = experiment: Cytotoxicity assay; type: cell-based, human; conditions: Homo sapiens, COLO 205, 72 h
[5] = tested on: HexA-rev and HexB-rev fragments; experiment: Guanine-N7 alkylation, Maxam-Gilbert method; type: binding; conditions: 3'-end-labeled DNA, 37°C, 2 h, pH 7.4
Method in brief: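 Sixty-four symmetrical hexanucleotide fragments (HexA-rev, HexB-rev) were 3′-end-labelled, gel-purified on polyacrylamide, and reacted with the test compound. Guanine-N7 alkylation sites were mapped by the Maxam-Gilbert method. A weighted consensus sequence logo was generated with Seq2Logo 3.4.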

With `O=c1[nH]cc(F)c(=O)[nH]1` [5-FU, 5-fluorouracil] the IC50 (LS174T) was 18.6 ± 0.26 µM, the IC50 (Caco-2) was greater than 50 µM and the IC50 (HT-29) was 2.27 ± 0.41 µM. It also gave an IC50 (LoVo) of 25.8 ± 0.74 µM, an ALP ([1]; 2 days) of 359.25 ± 72.22 U/l and an ALT ([1]; 2 days) of 23.25 ± 4.97 U/l. For the same compound, the AST ([1]; 2 days) was 63.50 ± 13.24 U/l, the BUN ([1]; 2 days) was 23.65 ± 1.50 mg/dL and the CRE ([1]; 2 days) was 0.23 ± 0.1 mg/dL. It also gave a GLU ([1]; 2 days) of 577.25 ± 36.55 mg/dL, an ALP ([1]; 14 days) of 177.50 ± 119.69 U/l and a BUN ([1]; 14 days) of 22.20 ± 3.42 mg/dL. The CRE ([1]; 14 days) was 0.25 ± 0.10 mg/dL, the GLU ([1]; 14 days) was 244.00 ± 86.63 mg/dL and the GOT/AST ([1]; 14 days) was 53.00 ± 3.56 U/l. It also gave a GPT/ALT ([1]; 14 days) of 46.50 ± 7.85 U/l, an IC50 (SW620) of 18.5 ± 4.05 µM and an IC50 (H3347) of 5.89 ± 0.5 µM. For the same compound, the IC50 (DLD-1) was 16.9 ± 5.3 µM, the “mode of cell death” value (RKO cells [2]) was “mainly caused necrotic cell death” and the IC50 (RKO) was 6.15 ± 1.63 µM. For the same compound, the IC50 (HCT116) was 2.88 ± 0.33 µM, the tail moment (RKO cells [3]) was 3.9 ± 0.4 μm and the BASO ([4]; 2 days) was 0.01 ± 0.01 10^9/l. The EO ([4]; 2 days) was 0.06 ± 0.01* 10^9/l, the HCT ([4]; 2 days) was 27.94 ± 3.75 % and the HGB ([4]; 2 days) was 10.58 ± 2.62 g/dL. For the same compound, the LYMPH ([4]; 2 days) was 4.22 ± 0.45 10^9/l, the MCH ([4]; 2 days) was 14.94 ± 3.04 pg and the MCHC ([4]; 2 days) was 27.50 ± 4.71 g/dL. For the same compound, the MCV ([4]; 2 days) was 57.06 ± 3.75 fL, the MONO ([4]; 2 days) was 0.02 ± 0.01 10^9/l and the NEUT ([4]; 2 days) was 0.78 ± 0.40 10^9/l. For the same compound, the PLT ([4]; 2 days) was 873.00 ± 141.40** 10^9/l, the RBC ([4]; 2 days) was 4.98 ± 1.72* 10^12/l and the WBC ([4]; 2 days) was 5.09 ± 0.23 10^9/l. The BASO ([4]; 14 days) was 0.01 ± 0.01 10^9/l, the EO ([4]; 14 days) was 0.08 ± 0.01*** 10^9/l and the HCT ([4]; 14 days) was 45.53 ± 1.61 %. The HGB ([4]; 14 days) was 13.08 ± 0.25 g/dL, the LYMPH ([4]; 14 days) was 2.62 ± 0.94 10^9/l and the MCH ([4]; 14 days) was 16.25 ± 0.35 pg. For the same compound, the MCHC ([4]; 14 days) was 28.73 ± 0.48 g/dL, the MCV ([4]; 14 days) was 56.48 ± 1.73 fL and the MONO ([4]; 14 days) was 0.06 ± 0.10 10^9/l. For the same compound, the NEUT ([4]; 14 days) was 0.64 ± 0.17 10^9/l, the PLT ([4]; 14 days) was 745.75 ± 116.31* 10^9/l and the RBC ([4]; 14 days) was 8.06 ± 0.24*** 10^12/l. For the same compound, the WBC ([4]; 14 days) was 3.40 ± 1.21 10^9/l, the IC50 (FHC) was 21.9 ± 2.49 µM and the IC50 (Colo205) was 6.8 ± 3.05 µM.

For `Cc1ccc(Nc2c3ccccc3nc3c(C)cccc23)cc1NC(=O)Nc1ccc(N(CCCl)CCCl)cc1` [BO-1051], the “consensus sequence / binding pattern of guanine-N7 alkylation” value [5] was “no distinct binding sequence”.

For `CN(C)CCNC(=O)c1cccc(NC(=O)Nc2ccc(N(CCCl)CCCl)cc2)c1.Cl` [BO-1055], the “consensus sequence / binding pattern of guanine-N7 alkylation” value [5] was “no distinct binding sequence”.
